From ChEMBL document CHEMBL1124912, “Inhibition of human leukocyte elastase. 3. Synthesis and activity of 3'-substituted cephalosporins” (J Med Chem, 1990) come the findings set out here.

The target in test [1] is T1, Neutrophil elastase (Homo sapiens) (UniProt P08246).
T1 sequence (whole entry): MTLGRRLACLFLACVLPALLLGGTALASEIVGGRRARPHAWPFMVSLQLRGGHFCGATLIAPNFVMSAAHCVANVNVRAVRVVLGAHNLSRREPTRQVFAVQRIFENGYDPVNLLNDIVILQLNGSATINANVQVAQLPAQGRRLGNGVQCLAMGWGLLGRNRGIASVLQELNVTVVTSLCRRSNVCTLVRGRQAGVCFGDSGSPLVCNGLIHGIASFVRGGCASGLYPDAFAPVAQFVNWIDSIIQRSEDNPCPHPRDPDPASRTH
Put plainly: Second-order rate constant for time-dependent inactivation of Human Leukocyte Elastase for 15 min. The method, boiled down:
(§1)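 Inactivation of HLE by inhibitor was followed over 15 min. The second-order rate constant was expressed as k_obs/[I] (M^-1 s^-1). Where inhibition was not time-dependent, Ki was instead calculated from the initial velocity.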

Test [2] has as its target T2, Neutrophil elastase (Homo sapiens, UniProt P08246).
T2 sequence (P08246 whole entry): T1 sequence (whole entry)
Kind of test: In vitro inhibitory activity against human leukocyte elastase (HLE). In outline:
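HLE at 1 μg/mL mixed with inhibitor, with enzyme activity read 2 min after mixing. IC50 (μM) is the inhibitor concentration that cuts HLE activity by 50%.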

The target of test [3] is T1, Neutrophil elastase (Homo sapiens). Put plainly: Second-order rate constant for time-dependent inactivation of HLE for 15 min. The method, boiled down: as §1
Test [4] shares this target.

With `CCOC(=S)SCC1=C(C(=O)OC(C)(C)C)N2C(=O)[C@H](OC)C2S(=O)(=O)C1` (stereo partly specified), in test [1], the k obs / 1 was 4300 M⁻¹ s⁻¹. For the same compound, in test [2], the IC50 worked out at 1820 nM.

In turn, `CO[C@H]1C(=O)N2C(C(=O)OC(C)(C)C)=C(COC(=O)CCC(=O)O)CS(=O)(=O)[C@H]12` had a k obs / 1 in test [3] of 13800 M⁻¹ s⁻¹.

With `CO[C@H]1C(=O)N2C(C(=O)OC(C)(C)C)=C(COC(=O)N[C@@H](Cc3ccccc3)C(=O)O)CS(=O)(=O)C12` (stereo partly specified), in test [3], the k obs / 1 is 63900 M⁻¹ s⁻¹. The compound also had an IC50 in test [2] of 130 nM.

The compound `CO[C@H]1C(=O)N2C(C(=O)OC(C)(C)C)=C(CSc3nc[nH]n3)CS(=O)(=O)C12` (stereo partly specified) displayed a k obs / 1 in test [1] of 3500 M⁻¹ s⁻¹.

In the case of `CO[C@H]1C(=O)N2C(C(=O)OC(C)(C)C)=C(CSc3nnc[nH]3)CS(=O)(=O)C12` (stereo partly specified), the half-inhibitory concentration (IC50) in test [2] is 2400 nM.

In turn, `CO[C@H]1C(=O)N2C(C(=O)OC(C)(C)C)=C(CS(=O)(=O)c3ccccc3)CS(=O)(=O)C12` (stereo partly specified) displayed an IC50 in test [2] of 440 nM.

In the case of `CO[C@H]1C(=O)N2C(C(=O)OC(C)(C)C)=C(CSc3nnnn3C)CS(=O)(=O)C12` (stereo partly specified), the k obs / 1 in test [1] was found to be 15000 M⁻¹ s⁻¹. For the same compound, in test [2], 1620 nM corresponded to half-maximal inhibition (IC50).

Turning to `CO[C@H]1C(=O)N2C(C(=O)OC(C)(C)C)=C(C)CS(=O)(=O)C12` (stereo partly specified), the k obs / 1 in test [3] was determined as 1630 M⁻¹ s⁻¹.

Compound `CO[C@H]1C(=O)N2C(C(=O)OC(C)(C)C)=C(CSc3nc(=O)c(=O)[nH]n3C)CS(=O)(=O)C12` (stereo partly specified) came in with a k obs / 1 in test [1] of 8600 M⁻¹ s⁻¹. This compound also gave an IC50 in test [2] of 630 nM.

`CO[C@H]1C(=O)N2C(C(=O)OC(C)(C)C)=C(COC(=O)c3ccccc3)CS(=O)(=O)C12` (stereo partly specified): the k obs / 1 in test [1] came out at 32500 M⁻¹ s⁻¹.

Regarding `CO[C@H]1C(=O)N2C(C(=O)OC(C)(C)C)=C(C[S+]([O-])c3ccccc3)CS(=O)(=O)C12` (stereo partly specified), the k obs / 1 in test [3] worked out at 16800 M⁻¹ s⁻¹. The IC50 in test [2] is 910 nM.

In test [1], `CO[C@H]1C(=O)N2C(C(=O)OC(C)(C)C)=C(CSc3nccn3C)CS(=O)(=O)C12` (stereo partly specified) yielded a k obs / 1 of 1880 M⁻¹ s⁻¹. The compound also gave an IC50 in test [2] of 2330 nM.

`CO[C@H]1C(=O)N2C(C(=O)OC(C)(C)C)=C(CSc3nnnn3CC(=O)O)CS(=O)(=O)C12` (stereo partly specified): the k obs / 1 in test [1] came out at 3700 M⁻¹ s⁻¹.

In turn, `CO[C@H]1C(=O)N2C(C(=O)OC(C)(C)C)=C(COC(C)=O)CS(=O)(=O)C12` (stereo partly specified) returned a k obs / 1 in test [4] of 12700 M⁻¹ s⁻¹. Also, the IC50 in test [2] was 1330 nM.

The compound `CO[C@H]1C(=O)N2C(C(=O)OC(C)(C)C)=C(CCl)CS(=O)(=O)C12` (stereo partly specified) had a k obs / 1 in test [1] of 14900 M⁻¹ s⁻¹.

In the case of `CO[C@H]1C(=O)N2C(C(=O)OC(C)(C)C)=C(COC(=O)NCc3ccccc3)CS(=O)(=O)C12` (stereo partly specified), the k obs / 1 in test [1] was found to be 15100 M⁻¹ s⁻¹.

On to `COCC1=C(C(=O)OC(C)(C)C)N2C(=O)[C@H](OC)C2S(=O)(=O)C1` (stereo partly specified), for which half-maximal inhibition in test [2] (IC50) required 1000 nM.

Regarding `CO[C@H]1C(=O)N2C(C(=O)OC(C)(C)C)=C(CSc3nnc(C)s3)CS(=O)(=O)C12` (stereo partly specified), the k obs / 1 in test [3] was determined as 7900 M⁻¹ s⁻¹. In test [2], this compound showed an IC50 of 2230 nM.

`CO[C@H]1C(=O)N2C3=C(COC3=O)CS(=O)(=O)C12` (stereo partly specified) returned a k obs / 1 in test [1] of 46 M⁻¹ s⁻¹. Moreover, half-maximal inhibition in test [2] (IC50) was put at 57800 nM.

For the compound `CO[C@H]1C(=O)N2C(C(=O)OC(C)(C)C)=C(COC(N)=O)CS(=O)(=O)C12` (stereo partly specified), in test [3], the k obs / 1 was determined as 10800 M⁻¹ s⁻¹.

Regarding `C=CCC1=C(C(=O)OC(C)(C)C)N2C(=O)[C@H](OC)C2S(=O)(=O)C1` (stereo partly specified), the k obs / 1 in test [1] was found to be 6100 M⁻¹ s⁻¹.

Consider `CO[C@H]1C(=O)N2C(C(=O)OC(C)(C)C)=C(COC(=O)C(C)(C)C)CS(=O)(=O)C12` (stereo partly specified), for which the k obs / 1 in test [1] stood at 15800 M⁻¹ s⁻¹.
